Assay results reported in ChEMBL document CHEMBL1148927, “A novel antimicrobial indolizinium alkaloid from Aniba panurensis” (J Nat Prod, 2004).
Active and inactive are the calls of the source. The rule behind the calls is not given here.

Tests used:
Enterococcus faecium [1] = experiment: […] activity against Enterococcus faecium 1438 at 100 ug/mL after 18 hrs by broth microdilution assay; type: functional, organism-based
Summary of the method: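 E. faecium 1438 clinical isolate grown at 37 °C with 100 rpm shaking in Todd Hewitt broth with 0.5% yeast extract and 2% NaCl to exponential phase. Culture adjusted to A600 0.3, then diluted 1:1000. Added to dried sample in wells, incubated 18 h, and growth read at A650 against medium-only cultures. Chloramphenicol 100 µg/mL was the inhibition control.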

Candida albicans = experiment: Antifungal activity against Candida albicans 99-788 after 24 hrs by broth microdilution assay; type: functional
Summary of the method: (§1)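 Clinical isolates grown in YM broth at 37 °C with shaking at 100 rpm to exponential phase, adjusted to A600 = 0.3, then diluted 1:150 (C. albicans) or 1:128 (C. neoformans). Samples dried in wells, culture added, and tested top dose 250 µg/mL plus five 2-fold dilutions. Incubation 24 h (C. albicans) or 72 h (C. neoformans). A650 read; MIC50 = concentration lowering A650 ≥50% vs medium-only cultures.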

Cryptococcus neoformans [2] = experiment: Antifungal activity against Cryptococcus neoformans 96-1034 after 72 hrs by broth microdilution assay; type: functional; summary of the method: as §1
Enterococcus faecium [3] = experiment: […] activity against Enterococcus faecium 1438 by broth microdilution assay; type: functional
Cryptococcus neoformans [4] = experiment: Antifungal activity against Cryptococcus neoformans 96-1034 by broth microdilution assay; type: functional
Summary of the method: (§2)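 Broth microdilution in RPMI 1640 buffered with MOPS, following NCCLS guidelines; values reported as MIC90.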

Clavispora lusitaniae = experiment: Antifungal activity against Candida lusitaniae by broth microdilution assay; type: functional; summary of the method: as §2
Nakaseomyces glabratus = experiment: Antifungal activity against Candida glabrata by broth microdilution assay; type: functional; summary of the method: as §2
Pichia kudriavzevii = experiment: Antifungal activity against Candida krusei ATCC 6258 by broth microdilution assay; type: functional; summary of the method: as §2
Candida parapsilosis = experiment: Antifungal activity against Candida parapsilosis ATCC 22019 by broth microdilution assay; type: functional; settings: Lodderomyces parapsilosis; summary of the method: as §2
[5] = Toxicity in sheep red blood cells assessed as hemolysis after 2 hrs; type: cell-based, Ovis aries; settings: erythrocyte
Summary of the method: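 Sheep red blood cells at 4% final in 0.2 mL, with samples serially diluted in phosphate-buffered saline; highest dose contained 5% DMSO. Incubated 2 h at 37 °C, then 0.1 mL taken to measure hemolysis.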

[6] = Lipophilicity, log K in octanol water; type: physicochemical
Staphylococcus aureus [7] = experiment: […] activity against Staphylococcus aureus 385 after 24 hrs by broth microdilution assay
Staphylococcus aureus [8] = experiment: […] activity against Staphylococcus aureus 385 at 100 ug/mL after 24 hrs by broth microdilution assay

In the case of `O=C(N[C@H](CO)[C@H](O)c1ccc([N+](=O)[O-])cc1)C(Cl)Cl`, the Activity (Enterococcus faecium [1]) is reported as “Active”.
Compound `CCCCCCCC/C=C\c1c(C)c(/C=C\CCCCCCCC)c2[n+](c1C)CCC2.O=C([O-])C(F)(F)F` [ANIBAMINE] has an MIC50 (Candida albicans) of 0.25 mg/L, an MIC90 (Candida albicans) of 0.5 mg/L and an MIC50 (Cryptococcus neoformans [2]) of 0.25 mg/L. For the same compound, the MIC50 (Enterococcus faecium [3]) was 0.25 mg/L, the MIC90 (Cryptococcus neoformans [4]) was 0.25 mg/L and the MIC90 (Clavispora lusitaniae) was 1 mg/L. The MIC90 (Nakaseomyces glabratus) was 2 mg/L, the MIC90 (Pichia kudriavzevii) was 0.5 mg/L and the MIC90 (Candida parapsilosis) was 0.5 mg/L. For the same compound, the Activity [5] was “Toxic”, the “log K” value [6] was 9.1 and the MIC50 (Staphylococcus aureus [7]) was greater than 25 mg/L.
With `O=C(O)c1cn(C2CC2)c2cc(N3CCNCC3)c(F)cc2c1=O` the Activity (Staphylococcus aureus [8]) was “Active”.
